Data from publication PMC9989852 (Food and chemical toxicology : an international journal …, 2022).

What was measured:
[1] = system: auricular draining lymph nodes (dLNs); test: Draining lymph node phenotyping by flow cytometry after 28-day dermal exposure; format: in vivo, B6C3F1 mice; conditions: 28 days
In short: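 Female B6C3F1 mice (5/group) received 25 μl/ear daily to the dorsal ears in acetone. About 24 h after the last dose, tissues went into RPMI: both auricular dLNs, half spleen and one ear pinna. Single-cell suspensions were acquired on an LSR II, with populations gated per supplemental strategy and FMO gating controls. Results are mean ± SE, n=5, by one-way ANOVA.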

[2] = system: B6C3F1 mice; test: Serum chemistries after 28-day dermal exposure; format: in vivo; conditions: 28 days
In short: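 Female B6C3F1 mice received daily dorsal ear application (25 μl/ear, acetone vehicle). About 24 h after the last dose, blood was taken by cardiac puncture. Serum was separated by centrifugation and stored at −20 °C. ALKP, BUN, glucose and cholesterol were read on a Catalyst DX analyzer. Data are mean ± SE of 4–5 mice, ANOVA with Dunnett's; ALKP was also tested by linear regression (p < 0.05).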

[3] = system: kidney, spleen; test: Kidney and spleen histopathology after 28-day dermal exposure; format: in vivo, B6C3F1 mice; conditions: 1.25–5%, 28 days, data not shown
In short: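 Female B6C3F1 mice (5/group) received 25 μl/ear on the dorsal ear surfaces daily, with acetone as vehicle. Tissues were formalin-fixed about 24 h after the last dose: liver remainder, half spleen, right kidney and half ear pinna. Sections were paraffin-embedded, cut at 5 μm and stained with H&E. A veterinary pathologist read them per STP guideline and graded 1 (minimal) to 5 (severe) by extent.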

O=C(O)C(F)(F)C(F)(F)C(F)(F)C(F)(F)F [PFPeA, perfluoropentanoic acid]
dLN B-cells cell number ([1]; 1.25%): 8.67 ± 0.72 × 10^5
dLN B-cells frequency ([1]; 1.25%): 14.18 ± 0.59%
dLN CD4^+ cell number ([1]; 1.25%): 2.63 ± 0.27 × 10^6
dLN CD4^+ frequency ([1]; 1.25%): 42.52 ± 0.79%
dLN CD8^+ cell number ([1]; 1.25%): 18.60 ± 0.18 × 10^5
dLN CD8^+ frequency ([1]; 1.25%): 30.24 ± 0.44%
dLN CD11b+ cell number ([1]; 1.25%): 7.21 ± 1.61 × 10^4
dLN CD11b+ frequency ([1]; 1.25%): 1.26 ± 0.29%
dLN CD86 B-cells ([1]; 1.25%): 1140.40 ± 46.06 MFI
dLN CD86 DCs ([1]; 1.25%): 42.60 ± 1.44 MFI x 10^2
dLN Dendritic Cells cell number ([1]; 1.25%): 6.24 ± 0.42 × 10^4
dLN Dendritic Cells frequency ([1]; 1.25%): 1.02 ± 0.03%
dLN Eosinophils cell number ([1]; 1.25%): 20.90 ± 7.02 × 10^2
dLN MHCII B-cells ([1]; 1.25%): 105.00 ± 1.83 MFI × 10^2
dLN NK cell number ([1]; 1.25%): 3.23 ± 0.30 × 10^4
dLN NK frequency ([1]; 1.25%): 0.53 ± 0.03%
dLN Neutrophils cell number ([1]; 1.25%): 12.30 ± 1.75 × 10^2
dLN Total Cellularity ([1]; 1.25%): 6.15 ± 0.57 × 10^6
dLN B-cells cell number ([1]; 2.5%): 12.60 ± 2.36 × 10^5
dLN B-cells frequency ([1]; 2.5%): 15.00 ± 0.92 %
dLN CD4^+ cell number ([1]; 2.5%): 3.34 ± 0.55 × 10^6
dLN CD4^+ frequency ([1]; 2.5%): 39.54 ± 0.62 %
dLN CD8^+ cell number ([1]; 2.5%): 25.00 ± 3.80 × 10^5
dLN CD8^+ frequency ([1]; 2.5%): 29.96 ± 0.86%
dLN CD11b+ cell number ([1]; 2.5%): 17.00 ± 4.33 × 10^4
dLN CD11b+ frequency ([1]; 2.5%): 1.92 ± 0.19%
dLN CD86 B-cells ([1]; 2.5%): 1131.40 ± 96.26 MFI
dLN CD86 DCs ([1]; 2.5%): 40.30 ± 1.05 MFI x 10^2
dLN Dendritic Cells cell number ([1]; 2.5%): 10.40 ± 1.31 × 10^4
dLN Dendritic Cells frequency ([1]; 2.5%): 1.31 ± 0.15%
dLN Eosinophils cell number ([1]; 2.5%): 81.90 ± 15.70 × 10^2
dLN MHCII B-cells ([1]; 2.5%): 115.00 ± 6.25 MFI × 10^2
dLN NK cell number ([1]; 2.5%): 5.52 ± 0.71 × 10^4
dLN NK frequency ([1]; 2.5%): 0.69 ± 0.07%
dLN Neutrophils cell number ([1]; 2.5%): 19.10 ± 3.38 × 10^2
dLN Total Cellularity ([1]; 2.5%): 8.45 ± 1.43 × 10^6
dLN B-cells cell number ([1]; 5%): 17.00 ± 1.58 × 10^5
dLN B-cells frequency ([1]; 5%): 16.22 ± 0.70 %
dLN CD4^+ cell number ([1]; 5%): 3.99 ± 0.36 × 10^6
dLN CD4^+ frequency ([1]; 5%): 38.02 ± 0.95 %
dLN CD8^+ cell number ([1]; 5%): 30.20 ± 0.23 × 10^5
dLN CD8^+ frequency ([1]; 5%): 28.88 ± 0.40%
dLN CD11b+ cell number ([1]; 5%): 24.00 ± 3.48 × 10^4
dLN CD11b+ frequency ([1]; 5%): 2.26 ± 0.17%
dLN CD86 B-cells ([1]; 5%): 1188.80 ± 47.41 MFI
dLN CD86 DCs ([1]; 5%): 36.80 ± 2.23 MFI x 10^2
dLN Dendritic Cells cell number ([1]; 5%): 12.60 ± 1.09 × 10^4
dLN Dendritic Cells frequency ([1]; 5%): 1.21 ± 0.08%
dLN Eosinophils cell number ([1]; 5%): 140.00 ± 23.00 × 10^2
dLN MHCII B-cells ([1]; 5%): 126.00 ± 6.53 MFI × 10^2
dLN NK cell number ([1]; 5%): 7.50 ± 0.56 × 10^4
dLN NK frequency ([1]; 5%): 0.73 ± 0.05%
dLN Neutrophils cell number ([1]; 5%): 22.40 ± 5.58 × 10^2
dLN Total Cellularity ([1]; 5%): 10.50 ± 0.93 × 10^6
serum cholesterol ([2]; 1.25%): decrease
serum urea nitrogen (BUN), decrease ([2]; 2.5%): 20%
serum glucose, increase compared to vehicle control ([2]; 5%): 30%
serum urea nitrogen (BUN), decrease ([2]; 5%): 22%
serum alanine aminotransferase (ALT) ([2]; any concentration, data not shown): No change
microscopic observations in the kidney or the spleen [3]: No PFPeA, PFHxA, or PFHpA-related microscopic observations
